The values below come from ChEMBL document CHEMBL3272021, “Quaternary pilocarpine derivatives as potential acetylcholine antagonists. 2. Alterations in the lactone and imidazole moieties” (J Med Chem, 1976).

Data set [1] has as its system Ileum. In words: Inhibition of acetylcholine-induced contraction in guinea pig ileum at 10 ug/ml. The format is functional, Cavia porcellus. Conditions: for inhibition at 10 µg/mL: Cavia porcellus, Ileum. A digest of the protocol:
(§1)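 Terminal guinea pig ileum segment in a 5-ml organ bath of Tyrode solution at 35°, with isometric kymograph recording. Control contractions were elicited with 0.1 μg AcCh. Compound was added, and AcCh followed 1 min later without washing. The value is percent reduction of the control AcCh response, averaged over two separate assays. Concentrations are final per ml of bath fluid.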

The subject of data set [2] is Ileum. Description: Inhibition of acetylcholine-induced contraction in guinea pig ileum at 0.4 ug/ml. It is filed as functional. Conditions: Cavia porcellus. The procedure, abridged:
as §1

The test system of data set [3] is Ileum. Description: Toxicity in guinea pig ileum assessed as spasmogenic activity relative to 0.6 ug/ml pilocarpine. It is filed as tissue-based, Cavia porcellus. The note with it: ex_vivo. The procedure, abridged:
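Guinea pig terminal ileum in a 5-ml Tyrode bath at 35°, with isometric kymograph recording at 16× magnification. Contact time was 30 sec with a 2-min cycle. Reference contractions used pilocarpine (0.6 μg). Compounds were applied at several concentrations, and potency relative to pilocarpine was calculated from contraction heights.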

In data set [4] the test system is Ileum. In words: Toxicity in guinea pig ileum assessed as spasmogenic activity treated 1 min after addition of 10 ng/ml muscarinic acetylcholine receptor antagonist atropine sulphate. It is filed as tissue-based, Cavia porcellus.
Data set [5] relates to Mus musculus. In words: Antidotal activity in ip dosed male mouse assessed as inhibition of tetraethylpyrophosphate-induced intoxication drug administered 5 mins prior to subcutaneously administration of 3 X LD50 of TEPP in presence of 25 mg/kg atropine sulfate. Conditions: at 25 mg/kg. It is filed as functional, organism-based. On the set-up: dose 25 mg/kg. A digest of the protocol: (§2)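 Male mice, 20 g body weight. Compound was dissolved in saline or propylene glycol and given ip at the maximal dose (up to 100 mg/kg) that caused no observable symptoms alongside atropine sulfate (25 mg/kg), per preliminary groups of four mice. It was co-injected with atropine 5 min before sc 3 × LD50 TEPP. Surviving mice were scored from two experiments of five animals each.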

For data set [6], the system named is Ileum. In words: Inhibition of acetylcholine-induced contraction in guinea pig ileum at 0.1 ug/ml. The format is functional. Conditions: Cavia porcellus. A digest of the protocol: as §1
The test system of data set [7] is Mus musculus. Description: Antidotal activity in male mouse assessed as inhibition of tetraethylpyrophosphate-induced intoxication at 100 mg/kg, ip drug administered 5 mins prior to subcutaneously administration of 3 X LD50 of TEPP in presence of 25 mg/kg atropine sulfate. The format is functional, organism-based. A digest of the protocol: as §2
Data set [8] relates to Ileum. In words: Toxicity in guinea pig ileum assessed as spasmogenic activity at 0.6 ug/ml. The format is tissue-based, Cavia porcellus.
Data set [9] concerns Mus musculus. In words: Antidotal activity in male mouse assessed as inhibition of tetraethylpyrophosphate-induced intoxication at 50 mg/kg, ip drug administered 5 mins prior to subcutaneously administration of 3 X LD50 of TEPP in presence of 25 mg/kg atropine sulfate. The format is functional, organism-based. A digest of the protocol:
as §2

Data set [10] concerns Ileum. Description: Inhibition of acetylcholine-induced contraction in guinea pig ileum at 1 ug/ml. The format is functional. The note with it: Cavia porcellus. The procedure, abridged: as §1
In data set [11] the test system is Mus musculus. In words: Antidotal activity in male mouse assessed as inhibition of tetraethylpyrophosphate-induced intoxication at 25 mg/kg, ip drug administered 5 mins prior to subcutaneously administration of 3 X LD50 of TEPP in presence of 25 mg/kg atropine sulfate. The format is functional, organism-based. The procedure, abridged:
as §2

Data set [12] deals with Ileum. Description: Inhibition of acetylcholine-induced contraction in guinea pig ileum at 0.03 ug/ml. The note with it: Cavia porcellus, read-out: INH.
In data set [13] the test system is Ileum. Description: Inhibition of acetylcholine-induced contraction in guinea pig ileum at 2 ug/ml. It is filed as functional. The note with it: Cavia porcellus. The procedure, abridged: as §1

Counter-ions that a name gives are not always drawn. Activity calls are given as the source filed them. No cut-off for these calls is given here.

In the data set on Ileum [1], `CCC(C(=O)NO)C(CO)Cc1c[n+](CC)cn1C` (stereo not given) gave an inhibition at 10 µg/mL of 55%.
For `CCC1C(=O)OCC1Cc1c[n+](CCCO)cn1C.[Br-]` (stereo not given), the inhibition at 0.4 µg/mL in the data set with Ileum [2] was 0%. For the same compound, in the data set on Ileum [3], the “fold change (FC)” value worked out at 0.05. Also, the Activity entry in the data set with Ileum [4] is recorded as “Non-toxic”.
With `CCC(C(=O)NO)C(CO)Cc1c[n+](C/C(=N\O)c2ccc(-c3ccccc3)cc2)cn1C` (stereo not given), the inhibition at 10 µg/mL in the data set on Ileum [1] is 53%.
Consider `CCC1C(=O)OCC1Cc1c[n+](C/C(=N\O)c2ccc(-c3ccccc3)cc2)cn1C` (stereo not given) [listing 1 of 2 here], for which the inhibition result in the data set on Mus musculus [5] was “inactive”.
With `CCC1C(=O)OCC1Cc1c[n+](C/C(=N\O)c2ccc(Br)cc2)cn1C.[Cl-]` (stereo not given), the “inhibition (INH)” value with Ileum [1] turned out to be 50%.
The compound `CCC(C(=O)NO)C(CO)Cc1c[n+](CC(=O)c2ccc([N+](=O)[O-])cc2)cn1C.[Br-]` (stereo not given) gave an inhibition at 0.1 µg/mL in the data set with Ileum [6] of 0%. In addition, the inhibition result in the data set with Mus musculus [5] is “inactive”. Besides, the “fold change (FC)” value in the data set with Ileum [3] was found to be 0.1. Also, the Activity result in the data set with Ileum [4] is on record as “Non-toxic”.
In the data set with Ileum [1], `CCC(C(=O)NO)C(CO)Cc1c[n+](Cc2ccc(Br)cc2)cn1C` (stereo not given) returned an inhibition at 10 µg/mL of 95%. The inhibition result in the data set on Mus musculus [7] is “Active”.
In the case of `CCC1C(=O)OCC1Cc1c[n+](C/C(=N\O)c2ccc(Br)cc2)cn1C.[Br-]` (stereo not given), the “inhibition (INH)” value in the data set on Ileum [1] stood at 100%.
As to `CCC1C(=O)OCC1Cc1c[n+](CC(=O)c2ccc(-c3ccccc3)cc2)cn1C` (stereo not given), in the data set on Ileum [1], the inhibition at 10 µg/mL came to 100%. The inhibition result with Mus musculus [5] is “inactive”.
The compound `CCC(C(=O)NO)C(CO)Cc1c[n+](C/C(=N\O)c2ccc(Br)cc2)cn1C` (stereo not given) registered an inhibition at 10 µg/mL in the data set on Ileum [1] of 55%.
Compound `CCC1C(=O)OCC1Cc1c[n+](CC(=O)c2ccc(Br)cc2)cn1C` (stereo not given) had an inhibition at 10 µg/mL in the data set on Ileum [1] of 90%. Also, the inhibition result with Mus musculus [7] was “inactive”.
In the case of `CCC1C(=O)OCC1Cc1c[n+](CCO)cn1C.[Br-]` (stereo not given), the inhibition at 0.1 µg/mL in the data set on Ileum [6] came out at 0%. In the data set with Mus musculus [5], the inhibition result was “inactive”. Also, the “fold change (FC)” value with Ileum [3] is 0.1. In addition, the Activity entry with Ileum [4] was “Non-toxic”.
With `CC[C@H]1C(=O)OC[C@@H]1Cc1cncn1C`, the “fold change (FC)” value in the data set on Ileum [3] was determined as 0.02. Moreover, the Activity entry in the data set with Ileum [4] is “Non-toxic”.
As to `CC[C@@H]1C(=O)OC[C@@H]1Cc1cncn1C` [PILOCARPINE], in the data set with Ileum [8], the Activity result is on record as “Toxic”.
In turn, `CCC1C(=O)OCC1Cc1c[n+](CCOC(C)=O)cn1C.[Br-]` (stereo not given) came in with an inhibition at 0.1 µg/mL in the data set on Ileum [6] of 0%. Also, in the data set with Mus musculus [7], the inhibition entry was “inactive”. Besides, the “fold change (FC)” value in the data set with Ileum [3] stood at 0.1. In addition, the Activity entry in the data set with Ileum [4] is recorded as “Non-toxic”.
Turning to `CCC1C(=O)OCC1Cc1c[n+](CCCOC(C)=O)cn1C.[Br-]` (stereo not given), the inhibition at 0.4 µg/mL with Ileum [2] came out at 0%. Further, in the data set on Ileum [3], the “fold change (FC)” value was found to be 0.05. Besides, the Activity entry with Ileum [4] was “Non-toxic”.
As to `CCC1C(=O)OCC1Cc1c[n+](C/C(=N\O)c2ccc(-c3ccccc3)cc2)cn1C.[Cl-]` (stereo not given), the “inhibition (INH)” value with Ileum [1] amounted to 80%.
Compound `CCC1C(=O)OCC1Cc1c[n+](C/C(=N/O)c2ccc([N+](=O)[O-])cc2)cn1C` (stereo not given) displayed an inhibition at 10 µg/mL in the data set on Ileum [1] of 90%. Besides, the inhibition result with Mus musculus [5] is “inactive”.
In turn, `CCC(C(=O)NO)C(CO)Cc1c[n+](CC(=O)c2ccc(Br)cc2)cn1C` (stereo not given) came in with an inhibition at 10 µg/mL in the data set with Ileum [1] of 80%. The inhibition entry in the data set on Mus musculus [5] was “inactive”.
Take `CCC(C(=O)NO)C(CO)Cc1c[n+](Cc2ccc(Cl)c(Cl)c2)cn1C` (stereo not given): the inhibition at 10 µg/mL with Ileum [1] was 25%. The inhibition result in the data set with Mus musculus [7] is “Active”.
In turn, `CCC1C(=O)OCC1Cc1c[n+](C/C(=N\O)c2ccccc2)cn1C` (stereo not given) had an inhibition at 10 µg/mL in the data set with Ileum [1] of 30%. In the data set on Mus musculus [9], the inhibition result is “Active”.
`CCC1C(=O)OCC1Cc1c[n+](CC(=O)c2ccc([N+](=O)[O-])cc2)cn1C.[Br-]` (stereo not given) showed an inhibition at 1 µg/mL with Ileum [10] of 0%. Also, the inhibition entry in the data set on Mus musculus [5] was “inactive”. Moreover, the “fold change (FC)” value in the data set with Ileum [3] was found to be 0.01.
In the case of `CCC1C(=O)OCC1Cc1c[n+](C/C(=N\O)c2ccc(-c3ccccc3)cc2)cn1C` (stereo not given) [listing 2 of 2 here], the inhibition at 10 µg/mL in the data set on Ileum [1] is 100%.
Compound `CCC(C(=O)NO)C(CO)Cc1c[n+](Cc2ccc(C)cc2)cn1C` (stereo not given) gave an inhibition at 10 µg/mL in the data set with Ileum [1] of 55%. Moreover, the inhibition entry in the data set on Mus musculus [7] is “Active”.
As to `CCC1C(=O)OCC1Cc1c[n+](C/C(=N\O)c2ccc(Br)cc2)cn1C` (stereo not given), the inhibition result in the data set with Mus musculus [5] is “inactive”. In the data set on Mus musculus [11], the inhibition result is “Active”.
Regarding `CN1[C@@H]2CC[C@H]1C[C@@H](OC(=O)C(CO)c1ccccc1)C2` (stereo not given in full) [ATROPINE SULFATE], in the data set with Ileum [12], the inhibition at 0.03 µg/mL amounted to 100%. In the data set with Mus musculus [5], the inhibition entry was “inactive”.
For `CCC(C(=O)NO)C(CO)Cc1c[n+](C/C(=N\O)c2ccc([N+](=O)[O-])cc2)cn1C.[Br-]` (stereo not given), in the data set with Ileum [13], the inhibition at 2 µg/mL worked out at 0%. The “fold change (FC)” value in the data set with Ileum [3] worked out at 0.01. Further, the Activity result in the data set on Ileum [4] was “Non-toxic”.
